From ChEMBL document CHEMBL4680121, “Development of (4-methoxyphenyl)-1H-tetrazol-5-amine regioisomers as a new class of selective antitubercular agents” (Eur J Med Chem, 2020)
In brackets after ≈: the same amount, converted by molar mass.

How the values were obtained:
[1] = tested on: Mycobacterium intracellulare; assay: Antimycobacterial activity against Mycobacterium intracellulare assessed as inhibition of microbial growth incubated for 1 week by MABA method; type: functional; conditions: 168 h, time 1 weeks
Outline: (§1)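 Microplate Alamar Blue assay using two-fold serial microdilution in Middlebrook 7H9 broth with 10% OADC, compounds 0.125–512 µg/ml from DMSO stocks. Inoculum came from fresh LJ culture, was adjusted to McFarland 1 and diluted 1:20. Plates were incubated 1 week at 37 °C, Alamar blue was added and plates were re-incubated 24 h. MIC was the lowest concentration preventing the blue-to-pink change. Each plate carried growth and sterile controls.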

[2] = tested on: Mycobacterium tuberculosis; assay: Antitubercular activity against Mycobacterium tuberculosis H37Rv ATCC 25618 assessed as inhibition of microbial growth incubated for 1 week by MABA method; type: functional; conditions: H37Rv ATCC 25618, 168 h, time 1 weeks
Outline: (§2)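 Microplate Alamar Blue assay in Middlebrook 7H9 broth with 10% OADC. Inoculum from fresh LJ culture was adjusted to McFarland 1 and diluted 1:20. DMSO stocks were two-fold serially diluted to final 0.125–512 µg/ml, with growth and sterile controls. Plates ran 1 week at 37 °C, then Alamar blue was added for 24 h. MIC is the lowest concentration preventing the blue-to-pink change.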

[3] = tested on: Mycobacterium tuberculosis; assay: Antitubercular activity against Mycobacterium tuberculosis Spec.192 assessed as inhibition of microbial growth incubated for 1 week by MABA method; type: functional; conditions: Mycobacterium tuberculosis, 192, 168 h; time 1 weeks; outline: as §2
Escherichia coli = assay: Antibacterial activity against Escherichia coli ATCC 25922 assessed as bacterial growth inhibition measured after 18 hrs by two-fold serial microdilution method; type: functional
Outline: (§3)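 Two-fold serial broth microdilution in MH II medium following modified CLSI procedures. Compounds were dissolved in DMSO and diluted in medium to at most 1% solvent, tested from 0.03125 to 512 μg/ml. Final inoculum 10^6 CFU/ml. MIC was taken as the lowest concentration with no visible growth after 18 h at 35 °C.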

Mycobacterium avium = assay: Antimycobacterial activity against Mycobacterium avium assessed as inhibition of microbial growth incubated for 1 week by MABA method; type: functional; conditions: 168 h, time 1 weeks; outline: as §2
Mycobacterium kansasii = assay: Antibacterial activity against Mycobacterium kansasii assessed as inhibition of microbial growth incubated for 1 week by MABA method; type: functional; conditions: 168 h, time 1 weeks; outline: as §1
[4] = tested on: Mycobacterium scrofulaceum; assay: Antibacterial activity against Mycobacterium scrofulaceum assessed as inhibition of microbial growth incubated for 1 week by MABA method; type: functional; conditions: 168 h, time 1 weeks; outline: as §1
[5] = tested on: Mycolicibacterium fortuitum; assay: Antibacterial activity against Mycobacterium fortuitum assessed as inhibition of microbial growth incubated for 1 week by MABA method; type: functional; conditions: 168 h, time 1 weeks; outline: as §1
Mycobacterium xenopi = assay: Antibacterial activity against Mycobacterium xenopi assessed as inhibition of microbial growth incubated for 1 week by MABA method; type: functional; conditions: 168 h, time 1 weeks; outline: as §1
[6] = tested on: Staphylococcus epidermidis; assay: Antibacterial activity against Staphylococcus epidermidis ATCC 35984/RP62A assessed as bacterial growth inhibition measured after 18 hrs by two-fold serial microdilution method; type: functional; outline: as §3
[7] = tested on: Staphylococcus epidermidis; assay: Antibacterial activity against Staphylococcus epidermidis ATCC 12228 assessed as bacterial growth inhibition measured after 18 hrs by two-fold serial microdilution method; type: functional; outline: as §3
[8] = tested on: Staphylococcus epidermidis; assay: Antibacterial activity against Staphylococcus epidermidis ATCC 1457 assessed as bacterial growth inhibition measured after 18 hrs by two-fold serial microdilution method; type: functional; outline: as §3
Staphylococcus aureus [9] = assay: Antibacterial activity against Staphylococcus aureus ATCC 6538 assessed as bacterial growth inhibition measured after 18 hrs by two-fold serial microdilution method; type: functional; outline: as §3
Staphylococcus aureus [10] = assay: Antibacterial activity against Staphylococcus aureus NCTC 4163 assessed as bacterial growth inhibition measured after 18 hrs by two-fold serial microdilution method; type: functional; outline: as §3
Pseudomonas aeruginosa [11] = assay: Antibacterial activity against Pseudomonas aeruginosa NCTC 6749 assessed as bacterial growth inhibition measured after 18 hrs by two-fold serial microdilution method; type: functional; outline: as §3
Pseudomonas aeruginosa [12] = assay: Antibacterial activity against Pseudomonas aeruginosa PAO1 assessed as bacterial growth inhibition measured after 18 hrs by two-fold serial microdilution method; type: functional; outline: as §3
Klebsiella pneumoniae = assay: Antibacterial activity against Klebsiella pneumoniae ATCC 10031 assessed as bacterial growth inhibition measured after 18 hrs by two-fold serial microdilution method; type: functional; outline: as §3
Proteus vulgaris = assay: Antibacterial activity against Proteus vulgaris NCTC 4635 assessed as bacterial growth inhibition measured after 18 hrs by two-fold serial microdilution method; type: functional; outline: as §3
V79 [13] = assay: Cytotoxicity against Chinese Hamster V79 cells assessed as reduction in cell viability measured after 72 hrs by MTT assay; type: cell-based; conditions: Cricetulus griseus, V79, 72 h
Outline: (§4)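 MTT viability assay on cells grown in DMEM with 10% heat-inactivated FBS, penicillin/streptomycin and 20 mM HEPES at 37 °C/5% CO2. Cells were seeded at 1×10^4 per well and allowed to adhere for 24 h, then the medium was refreshed. Compounds were added at 20–140 μM for 72 h at 37 °C, followed by MTT (0.5 mg/mL in serum-free medium) for 4 h. Untreated cells served as control. IC50 is the concentration giving 50% growth inhibition versus control.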

HaCaT [14] = assay: Cytotoxicity against human HaCaT cells assessed as reduction in cell viability measured after 72 hrs by MTT assay; type: cell-based; outline: as §4
V79 [15] = assay: Cytotoxicity against Chinese Hamster V79 cells assessed as reduction in cell viability at 100 uM measured after 72 hrs by MTT assay; type: cell-based, Cricetulus griseus; conditions: v79, 72 h; outline: as §4
HaCaT [16] = assay: Cytotoxicity against human HaCaT cells assessed as reduction in cell viability at 100 uM measured after 72 hrs by MTT assay; type: cell-based; outline: as §4

Structure (SMILES) | MIC [1] [µg/mL] | MIC [2] [µg/mL] | MIC [3] [µg/mL] | MIC (Escherichia coli) [µg/mL] | MIC (Mycobacterium avium) [µg/mL] | MIC (Mycobacterium kansasii) [µg/mL] | MIC [4] [µg/mL] | MIC [6] [µg/mL] | MIC [7] [µg/mL] | MIC [8] [µg/mL] | MIC (Staphylococcus aureus [9]) [µg/mL] | MIC (Staphylococcus aureus [10]) [µg/mL] | MIC (Pseudomonas aeruginosa [11]) [µg/mL] | MIC (Pseudomonas aeruginosa [12]) [µg/mL] | MIC (Klebsiella pneumoniae) [µg/mL] | MIC (Proteus vulgaris) [µg/mL] | IC50 (V79 [13]) [µM] | IC50 (HaCaT [14]) [µM] | Activity (V79 [15]) | Activity (HaCaT [16]) | other results
COc1ccc(Nc2nnnn2-c2ccc(Br)cc2)cc1 | 256 | 16 | 16 | > 256 | > 512 | 512 | 256 | > 256 | > 256 | > 256 | > 256 | > 256 | > 256 | > 256 | > 256 | > 256 | 125 | 103 | Non-Toxic | Non-Toxic | MIC [5]: > 512 µg/mL; MIC (Mycobacterium xenopi): 512 µg/mL
COc1ccc(-n2nnnc2Nc2ccc(Cl)cc2)cc1 | 32 | 16 | 16 | > 256 | > 512 | > 512 | > 512 | 128 (≈ 424 µM) | 64 (≈ 212 µM) | 128 (≈ 424 µM) | 128 (≈ 424 µM) | 128 (≈ 424 µM) | > 256 | > 256 | > 256 | 128 (≈ 424 µM) | 245 | 143 | Non-Toxic | Non-Toxic | MIC [5]: > 512 µg/mL; MIC (Mycobacterium xenopi): 512 µg/mL
COc1ccc(Nc2nnnn2-c2ccccc2F)cc1 | 128 | 16 | 16 | 256 (≈ 897 µM) | 256 | 256 | 32 | 64 (≈ 224 µM) | 64 (≈ 224 µM) | 64 (≈ 224 µM) | 64 (≈ 224 µM) | 64 (≈ 224 µM) | 256 (≈ 897 µM) | 256 (≈ 897 µM) | 256 (≈ 897 µM) | 256 (≈ 897 µM) | 212 | 122 | Non-Toxic | Non-Toxic | MIC [5]: 256 µg/mL; MIC (Mycobacterium xenopi): 128 µg/mL
COc1ccc(Nc2nnnn2-c2cccc(Br)c2)cc1 | > 256 | 16 | 16 | > 256 | 64 | 512 | 32 | > 256 | > 256 | > 256 | > 256 | > 256 | > 256 | > 256 | > 256 | > 256 | 124 | 107 | Non-Toxic | Non-Toxic | MIC [5]: 512 µg/mL; MIC (Mycobacterium xenopi): 512 µg/mL
COc1ccc(Nc2nnnn2-c2ccccc2Br)cc1 | 256 | 16 | 16 | > 256 | > 512 | 256 | 128 | > 256 | > 256 | > 256 | > 256 | > 256 | > 256 | > 256 | > 256 | > 256 | 119 | 105 | Non-Toxic | Non-Toxic | MIC [5]: > 512 µg/mL; MIC (Mycobacterium xenopi): > 512 µg/mL
COc1cccc2c1C(=O)c1c(O)c3c(c(O)c1C2=O)C[C@@](O)(C(=O)CO)C[C@@H]3O[C@H]1C[C@H](N)[C@H](O)[C@H](C)O1 [DOXORUBICIN] | – | – | – | – | – | – | – | – | – | – | – | – | – | – | – | – | 2.21 | 0.23 | – | – | –
COc1ccc(-n2nnnc2Nc2ccccc2F)cc1 | – | 16 | 16 | > 256 | – | – | – | > 256 | > 256 | > 256 | > 256 | > 256 | > 256 | > 256 | > 256 | > 256 | 115 | 111 | Non-Toxic | Non-Toxic | –
COc1ccc(-n2nnnc2Nc2ccc(F)cc2)cc1 | 16 | 32 | 32 | > 256 | 256 | 512 | 32 | 128 (≈ 449 µM) | 64 (≈ 224 µM) | 128 (≈ 449 µM) | 128 (≈ 449 µM) | 128 (≈ 449 µM) | 128 (≈ 449 µM) | > 256 | > 256 | 128 (≈ 449 µM) | 236 | 155 | Non-Toxic | Non-Toxic | MIC [5]: 512 µg/mL; MIC (Mycobacterium xenopi): > 512 µg/mL
COc1ccc(-n2nnnc2Nc2ccccc2Br)cc1 | 128 | 64 | 64 | > 256 | 256 | 512 | 256 | 256 (≈ 739 µM) | 128 (≈ 370 µM) | 256 (≈ 739 µM) | 256 (≈ 739 µM) | 256 (≈ 739 µM) | > 256 | > 256 | > 256 | > 256 | 239 | 137 | Non-Toxic | Non-Toxic | MIC [5]: 256 µg/mL; MIC (Mycobacterium xenopi): 512 µg/mL
COc1ccc(Nc2nnnn2-c2ccc(F)cc2)cc1 | 512 | 8 | 8 | 256 (≈ 897 µM) | > 512 | 512 | 64 | 128 (≈ 449 µM) | 64 (≈ 224 µM) | 128 (≈ 449 µM) | 64 (≈ 224 µM) | 64 (≈ 224 µM) | 256 (≈ 897 µM) | 256 (≈ 897 µM) | > 256 | 256 (≈ 897 µM) | 145 | 101 | Non-Toxic | Non-Toxic | MIC [5]: > 512 µg/mL; MIC (Mycobacterium xenopi): 256 µg/mL
O=C(O)c1cn(C2CC2)c2cc(N3CCNCC3)c(F)cc2c1=O [CIPROFLOXACIN] | – | – | – | < 0.0625 | – | – | – | 0.0625 (≈ 0.189 µM) | 0.125 (≈ 0.377 µM) | 0.125 (≈ 0.377 µM) | – | – | – | – | < 0.0625 | < 0.0625 | – | – | – | – | –
COc1ccc(-n2nnnc2Nc2ccccc2Cl)cc1 | 128 | 8 | 8 | > 256 | 128 | 512 | 32 | 256 (≈ 848 µM) | 128 (≈ 424 µM) | 64 (≈ 212 µM) | 32 (≈ 106 µM) | 32 (≈ 106 µM) | > 256 | > 256 | > 256 | 64 (≈ 212 µM) | 246 | 134 | Non-Toxic | Non-Toxic | MIC [5]: 256 µg/mL; MIC (Mycobacterium xenopi): 512 µg/mL
COc1ccc(-n2nnnc2Nc2cccc(Cl)c2)cc1 | 128 | 32 | 32 | > 256 | 256 | 512 | 512 | > 256 | > 256 | > 256 | > 256 | > 256 | > 256 | > 256 | > 256 | > 256 | 243 | 141 | Non-Toxic | Non-Toxic | MIC [5]: 256 µg/mL; MIC (Mycobacterium xenopi): > 512 µg/mL
